By fraction unbound is commonly meant the share of the substance not bound to proteins or other matrix. Usually half-life stands for how long it takes for the measured level to halve. Broadly, the pIC50 is −log10 of the IC50, conventionally taken in molar units.

pIC50: −log10 of the molar value.

Data set [1] concerns Brain. Briefly: Drug uptake in NMRI mouse brain at 0.178 MBq, iv after 2 mins post injection by gamma counting. The class given is ADME, organism-based. The settings on record: in vivo. In outline:
(§1)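 NMRI mice (25.0–31.5 g), three per time point, each given 0.178 MBq tracer in 0.9% NaCl; killed by isoflurane overdose at each post-injection time; organs and blood excised and γ-counted; values decay-corrected and expressed as %ID/g.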

The subject of data set [2] is Brain. Briefly: Drug uptake in NMRI mouse brain at 0.178 MBq, iv after 30 mins post injection by gamma counting. The settings on record: in vivo, 0.5 h. The data set is classed as ADME, organism-based. The method in brief: as §1
The subject of data set [3] is Brain. Briefly: Drug uptake in NMRI mouse brain at 0.178 MBq, iv after 4 hrs by gamma counting. The data set is classed as ADME, organism-based. The settings on record: in vivo. In outline:
as §1

For data set [4], the target named is T1, Amine oxidase [flavin-containing] B (Homo sapiens, UniProt P27338).
T1 sequence (P27338 whole entry): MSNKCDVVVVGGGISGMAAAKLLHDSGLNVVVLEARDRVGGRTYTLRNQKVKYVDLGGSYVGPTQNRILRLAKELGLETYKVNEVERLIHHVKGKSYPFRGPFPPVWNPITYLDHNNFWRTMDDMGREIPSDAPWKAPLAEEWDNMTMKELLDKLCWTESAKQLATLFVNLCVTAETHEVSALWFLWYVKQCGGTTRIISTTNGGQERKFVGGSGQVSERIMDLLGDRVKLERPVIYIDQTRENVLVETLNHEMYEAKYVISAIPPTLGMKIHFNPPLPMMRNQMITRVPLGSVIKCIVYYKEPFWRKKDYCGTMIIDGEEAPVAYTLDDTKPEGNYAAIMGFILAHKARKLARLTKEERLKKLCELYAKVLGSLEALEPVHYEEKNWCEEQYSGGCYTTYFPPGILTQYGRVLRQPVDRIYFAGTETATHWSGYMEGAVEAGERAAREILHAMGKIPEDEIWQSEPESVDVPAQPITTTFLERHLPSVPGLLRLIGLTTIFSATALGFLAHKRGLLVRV
Briefly: Binding affinity to MAO-B in human brain Alzheimer disease slices at 4 MBq after 90 mins by autoradiography. As to conditions: 1.5 h; call rule not given here.

For data set [5], the target named is T1, Amine oxidase [flavin-containing] B. Briefly: Binding affinity to MAO-B in human brain Alzheimer disease slices at 4 MBq after 90 mins by autoradiography in presence of 10 uM MAO-B inhibitor L-deprenyl. The settings on record: 1.5 h.
Data set [6] has the same target. Kind of data set: Binding affinity to MAO-B in human brain Alzheimer disease slices at 4 MBq after 90 mins by autoradiography in presence of 10 uM MAO-B inhibitor rasagiline. As to conditions: 1.5 h.
Data set [7] has the same target. Kind of data set: Binding affinity to MAO-B in human brain Alzheimer disease slices at 4 MBq after 90 mins by autoradiography in presence of 10 uM MAO-A inhibitor pirlindole. The settings on record: 1.5 h.
In data set [8] the target is T2, Amine oxidase [flavin-containing] A (Homo sapiens, UniProt P21397).
T2 sequence (P21397 whole entry): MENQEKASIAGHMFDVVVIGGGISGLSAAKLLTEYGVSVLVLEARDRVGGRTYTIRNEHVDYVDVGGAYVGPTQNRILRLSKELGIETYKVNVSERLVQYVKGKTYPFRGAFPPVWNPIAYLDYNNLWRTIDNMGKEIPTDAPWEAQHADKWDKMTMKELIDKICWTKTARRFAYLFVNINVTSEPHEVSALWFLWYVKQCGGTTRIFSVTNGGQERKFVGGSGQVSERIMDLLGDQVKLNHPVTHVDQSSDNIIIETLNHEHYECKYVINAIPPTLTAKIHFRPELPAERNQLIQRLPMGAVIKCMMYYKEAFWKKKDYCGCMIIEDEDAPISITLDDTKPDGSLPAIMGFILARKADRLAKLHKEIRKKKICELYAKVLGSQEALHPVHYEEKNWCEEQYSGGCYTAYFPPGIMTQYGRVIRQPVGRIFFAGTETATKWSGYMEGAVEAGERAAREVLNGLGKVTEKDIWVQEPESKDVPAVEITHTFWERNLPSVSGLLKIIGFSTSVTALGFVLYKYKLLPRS
Kind of data set: Binding affinity to MAO-A in human brain Alzheimer disease slices at 4 MBq after 90 mins by autoradiography. As to conditions: 1.5 h.

Data set [9] can be described thus: Fraction unbound in human plasma at 20 MBq after 10 mins by ultrafiltration. The class given is ADME, cell-free. The method in brief: (§2)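 Duplicate: 500 μL monkey or human plasma, or PBS pH 7.4 as control, mixed with 50 μL tracer formulation (~20 MBq in PBS), 10 min at room temperature; 200 μL ultrafiltered by centrifugation 15 min at 3000 rpm; total and filtrate well-counted; bound fraction corrected for membrane binding using PBS control.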

Data set [10] in a line: Fraction unbound in monkey plasma at 20 MBq after 10 mins by ultrafiltration. The data set is classed as ADME, cell-free, Macaca mulatta. The settings on record: rhesus monkey. The method in brief: as §2
The target in data set [11] is T1, Amine oxidase [flavin-containing] B. Kind of data set: Binding affinity to MAO-B in human brain white matter at 4 MBq after 90 mins by autoradiography. The class given is tissue-based. The settings on record: 1.5 h. In outline:
(§3)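 100 μm whole-hemisphere post-mortem brain sections (control subject, 11 h post-mortem, stored at −25 °C) incubated 90 min at room temperature with 4 MBq/200 mL radiotracer in 50 mM TRIS pH 7.4 (NaCl 120 mM, KCl 5 mM, CaCl2 2 mM, 0.1% albumin); washed 3 × 5 min in buffer, dipped in ice-cold water, dried, phosphorimaged.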

For data set [12] the target is unchanged. Briefly: Binding affinity to MAO-B in human brain cortical gray matter at 4 MBq after 90 mins by autoradiography. The data set is classed as tissue-based. As to conditions: 1.5 h. The method in brief: as §3
Data set [13] has the same target. Kind of data set: Binding affinity to MAO-B in human brain white matter at 4 MBq after 90 mins by autoradiography in presence of 10 uM MAO-B inhibitor L-deprenyl. The settings on record: 1.5 h. The class given is tissue-based. In outline:
as §3

Data set [14] shares this target. Briefly: Binding affinity to MAO-B in human brain white matter at 4 MBq after 90 mins by autoradiography in presence of 10 uM MAO-A inhibitor pirlindole. The class given is tissue-based. As to conditions: 1.5 h. In outline:
as §3

Data set [15] shares this target. Kind of data set: Binding affinity to MAO-B in human brain white matter at 4 MBq after 90 mins by autoradiography in presence of 10 uM MAO-B inhibitor rasagiline. The class given is tissue-based. The settings on record: 1.5 h. The method in brief:
as §3

Data set [16] shares this target. Briefly: Binding affinity to MAO-B in human brain hippocampus at 4 MBq after 90 mins by autoradiography. The class given is tissue-based. As to conditions: 1.5 h. The method in brief: as §3
The target is the same in data set [17]. Briefly: Binding affinity to MAO-B in human brain cortical gray matter at 4 MBq after 90 mins by autoradiography in presence of 10 uM MAO-B inhibitor L-deprenyl. As to conditions: 1.5 h. The class given is tissue-based. The method in brief:
as §3

The target is the same in data set [18]. Briefly: Binding affinity to MAO-B in human brain cortical gray matter at 4 MBq after 90 mins by autoradiography in presence of 10 uM MAO-B inhibitor rasagiline. The settings on record: 1.5 h. The class given is tissue-based. The method in brief:
as §3

The target is the same in data set [19]. Kind of data set: Binding affinity to MAO-B in human brain cortical gray matter at 4 MBq after 90 mins by autoradiography in presence of 10 uM MAO-A inhibitor pirlindole. The class given is tissue-based. As to conditions: 1.5 h. In outline:
as §3

Data set [20] is described as follows: Stability of the compound in PBS buffer assessed as half life at pH 7.4. The class given is physicochemical.
Data set [21] has as its target T1, Amine oxidase [flavin-containing] B. Kind of data set: Inhibition of human recombinant MAO-B expressed in insect cells assessed as inhibition of kynuramine oxidation after 30 mins by fluorescence assay. The data set is classed as cell-based.
The target in data set [22] is T2, Amine oxidase [flavin-containing] A. Kind of data set: Inhibition of human recombinant MAO-A expressed in insect cells assessed as inhibition of kynuramine oxidation after 30 mins by fluorescence assay.

In the case of `C#CCN(C)[C@H](C[18F])Cc1ccccc1`, the Drug uptake amounted to 5.2 % ID/g in the data set on Brain [1], 1.9 % ID/g in the data set with Brain [2] and 1.4 % ID/g in the data set with Brain [3]. In addition, the Activity entry in data set [4] is given as “Active”; in data set [5] it was “Not Active”; in data set [6], “Not Active”; in data set [7], “Active”; in [8] it was “Not Active”. In addition, the results for the fraction unbound at 10 min, 20 MBq in [9] and in [10] were 0.168 and 0.241, respectively.
With `C#CCN(CC[18F])[C@H](C)Cc1ccccc1`, the Activity result is “Active” in data set [11]; “Not Active” in data set [12]; “Active” in data set [13]; “Active” in data set [14]; “Active” in data set [15].
Turning to `C#CCN(C)[C@H](C)[C@@H]([18F])c1ccccc1`, the Activity result in data set [16] was “Active”; in [17] it was “Not Active”; in data set [18] it was “Not Active”; in data set [19], “Active”.
Consider `C#CCN(CCF)[C@H](C)Cc1ccccc1`, for which the half-life in [20] was 1.83 h. In addition, in [21], the pIC50 is < 5.70.
In the case of `C#CCN(C)[C@H](C)[C@H](F)c1ccccc1`, in [20], the half-life was determined as 1.83 h. The pIC50 in [21] is < 5.70.
As to `C#CCN(C)[C@H](CF)Cc1ccccc1`, the half-life in [20] stood at 1.83 h. For the same molecule, the pIC50 in [22] was < 5.70; in [21] it was 6.77.

Source of the values: ChEMBL document CHEMBL1909627, “Synthesis of three novel fluorine-18 labeled analogues of L-deprenyl for positron emission tomography (PET) studies of monoamine oxidase B (MAO-B)” (J Med Chem, 2011).
